Rows were chosen to be rich in hits. Some 2.5% of all compounds tested hit in one or more screens of this group.
MEKK3 PB1 HTS: modulators (inhibitors or enhancers) of MEK5 binding to human MEKK3 PB1 domain; 290,000 compounds, 1.4% hits; bead-based flow cytometry, Alexa488-MEK5 binding to MEKK3; actives lie on both sides; 0 = blocked by unlabeled MEK5, 100 = vehicle; Q99759; binding response (% of control), % at 10 µM;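 active = binding response more than 3 SD above or below the average of its plate-row segment, actives on both sides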;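 also: Alexa488 bead fluorescence after subtracting the streptavidin-only scavenger bead signal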
Rce1 inhib: inhibitors of yeast Ras-converting enzyme; 290,000 compounds, 0.27% hits; AID 2563; yeast membranes, quenched prenylated peptide cleavage fluorescence; Q03530; calls only;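 active = fall in fluorescence gain of 50% or more versus controls, with final raw signal at or below 3038400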;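 also: plate controls were neutral control wells for no effect and wells lacking membranes for full effect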
Target sequence (Q03530 whole entry, looked up): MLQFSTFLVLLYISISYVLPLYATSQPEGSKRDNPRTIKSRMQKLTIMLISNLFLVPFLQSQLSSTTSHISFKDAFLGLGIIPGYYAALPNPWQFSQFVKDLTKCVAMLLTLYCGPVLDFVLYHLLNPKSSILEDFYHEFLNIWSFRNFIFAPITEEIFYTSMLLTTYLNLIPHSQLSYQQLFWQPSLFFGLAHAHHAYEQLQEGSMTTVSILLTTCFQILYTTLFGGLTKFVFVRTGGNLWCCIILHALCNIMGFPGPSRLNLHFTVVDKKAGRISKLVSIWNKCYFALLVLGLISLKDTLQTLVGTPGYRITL
MEKK2 mut-MEK5: signal of MEK5 binding to mutant human MEKK2 PB1 domain. bead flow cytometry, Alexa488-MEK5 binding to MEKK2 mutant. percent response, % at 10 µM. AID 1530. 290,000 compounds, 0.35% hits; in the data active = percent response above about 24%, passing the limit was not always enough
T cell HTS: T cell immune modulators affecting CD8 T cell-vesicle binding. response (vesicle binding), % at 7 µM. AID 2052. 2C CD8+ T cell-vesicle binding, flow cytometry; hits give low values. 330,000 compounds, 0.068% hits;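 active = response, share of CD8 T cells binding vesicles, and their 90th percentile fluorescence all below set limits, cut at about 80% in these data, passing the limit was not always enough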;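 also: values below 100% mean blocked vesicle binding to the CD8+ T cells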
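Also added: QL9-peptide-loaded Drosophila micro-vesicles bearing Ld, ICAM-1 and B7-1; Test system: purified 2C TCR transgenic mouse naive CD8+ T cells; Measured by: cytometric PE anti-B7-1 and Alexa647 anti-CD8 signals after 1% paraformaldehyde fixation; Timing: binding step 1.5 h, 37 °C, antibody labelling 20 min, ice.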
MEKK2 WT-MEK5: raises or lowers MEK5 binding to wildtype human MEKK2 PB1 domain; Q9Y2U5; bead flow cytometry, Alexa488-MEK5 binding to MEKK2 WT; actives lie on both sides; binding response (% of control), % at 10 µM; 290,000 compounds, 1.1% hits; AID 1531; in the data active = binding response below about 67% or above about 130%
UCH37 DUB inh: blocks the human deubiquitinase UCH37 | Q9Y5K5 | purified proteasome/UCH37, Ub-AMC cleavage fluorescence | inhibition, % (concentration not given with the values) | 330,000 compounds, 0.33% hits | AID 588478;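 active = mean inhibition over replicate wells above about 20%, limit read from the data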;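 also: 0% = compound-free wells with enzyme and 100% = wells lacking proteasome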
Target sequence (Q9Y5K5 whole entry, looked up): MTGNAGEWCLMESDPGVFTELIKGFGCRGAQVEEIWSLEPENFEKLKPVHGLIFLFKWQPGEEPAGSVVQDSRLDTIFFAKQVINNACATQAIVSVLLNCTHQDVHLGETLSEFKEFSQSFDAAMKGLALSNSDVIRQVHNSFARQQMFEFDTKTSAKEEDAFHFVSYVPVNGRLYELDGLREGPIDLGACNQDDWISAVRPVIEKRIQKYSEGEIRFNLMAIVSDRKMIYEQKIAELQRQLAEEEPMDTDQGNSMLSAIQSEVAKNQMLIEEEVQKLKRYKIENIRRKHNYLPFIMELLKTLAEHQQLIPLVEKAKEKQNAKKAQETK
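Material: Human UCH37 enzyme supplied as purified proteasome complex | Schedule: 30 min preincubation with enzyme, 25 min cleavage at room temperature | Detection: AMC fluorescence 355/460 nm | Measure: % inhibition of Ub-AMC cleavage fluorescence | Controls: Wells without proteasome as full block, compound-free enzyme plus substrate as uninhibited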
MEKK2wt confirm: raises or lowers MEK5 binding to wildtype human MEKK2, retest; 5,900 compounds, 2.4% hits; bead flow cytometry, Alexa488-MEK5 binding to MEKK2 WT; actives lie on both sides; binding response (% of control), % at 10 µM; AID 1892; shares compounds with MEKK3 PB1 HTS; in the data active = binding response below about 16% or above about 210%; inactive = in between
MEKK2mut-MEK5: signal of MEK5 binding to mutant human MEKK2, retest | shares compounds with MEKK3 PB1 HTS | bead flow cytometry, Alexa488-MEK5 binding to MEKK2 mutant | percent response, % at 10 µM | 5,900 compounds, 2% hits; in the data active = percent response mostly above about 71%, no sharp cut-off; inactive = mostly below about 38%;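 also: higher means compound restores mutant binding toward wildtype level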
MEKK3-MEK5 inh: confirmation of inhibitors of MEK5 binding to human MEKK3 | shares compounds with MEKK3 PB1 HTS | bead flow cytometry, Alexa488-MEK5 binding to MEKK3; hits give low values | binding response (% of control), % at 10 µM | 5,900 compounds, 1.8% hits | AID 1894;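 active = binding response below 72% of control, or above a set upper limit, though filed actives all read lower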;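 also: 100% = DMSO only wells and 0% = binding blocked by excess unlabeled MEK5; lower values mean stronger disruption of MEK5 binding to MEKK3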
* hit, by the source's call; i = inactive; ? = inconclusive; / = no result given; + = active, no number; [ ] = dose if it differs, or a comment.

SMILES | MEKK3 PB1 HTS | Rce1 inhib | MEKK2 mut-MEK5 | T cell HTS | MEKK2 WT-MEK5 | UCH37 DUB inh | MEKK2wt confirm | MEKK2mut-MEK5 | MEKK3-MEK5 inh
O=[N+]([O-])c1ccc(N2CCCCC2)cc1NCCOc1ccccc1 | 97 | i | -1 | 241 | 101 | 3 | / | / | /
O=C(O)C1CCN(C(=O)c2cccc3ccccc23)CC1 | 101 | i | 0 | i | 96 | 4 | / | / | /
O=c1c([N+](=O)[O-])c(N2CCCCCC2)c2ccccc2n1-c1ccccc1 | 49*[inhibitor] | i | / | 294 | / | 1 | 101 | 1 | 105
O=c1c(C=NCc2cccnc2)c(C(F)(F)F)[nH]n1-c1nc2ccccc2s1 | 95 | i | 275* | 605 | / | 3 | 96 | -1 | 101
C#CCOCCOCCOCCNc1nc(N2CCN(C(=O)[C@H](CCC(=O)O)n3cc(C(N)Cc4ccc(O)cc4)nn3)CC2)nc(N2CCN(C(=O)[C@H](Cc3cc4ccccc4[nH]3)n3cc(C(N)[C@H](C)CC)nn3)CC2)n1 (stereo partly drawn) | 112 | i | 38 | 347 | 153* | 5 | 134 | 20 | 102
NC(Cc1nc(-c2ccc(Cl)cc2)cs1)=NO | / | / | / | / | / | 1 | / | / | /
Cc1ccc(-n2nc(-c3ccccc3)cc2Nc2ccccc2N)cc1 | 139* | i | 1 | 204 | 113 | 3 | 100 | -8 | 101
CC(=NNC(=O)c1ccoc1C)c1cccnc1 | / | / | / | / | / | 2 | / | / | /
O=C(CN1C(=O)C(=O)c2ccccc21)NC1CCCCC1 | 48*[inhibitor] | i | 0 | 268 | 98 | 2 | 101 | 5 | 100
O=C(NC1CCN(Cc2ccccc2)CC1)c1ccccc1OCc1ccccc1 | 107 | i | 8 | 220 | 113 | 1 | / | / | /
O=C(COc1ccccc1[N+](=O)[O-])N/N=C/c1ccc(OC(=O)c2ccco2)cc1 | 139* | i | 0 | 93 | 103 | / | 96 | -6 | 102
CCOc1ccc2[nH]c(C(=O)NN=Cc3cc(OC)c(OC)c(OC)c3)cc2c1 | / | / | / | / | / | -30 | / | / | /
CC1(C)CC(=O)CC(=NNc2nc3ccccc3s2)C1 | / | / | / | / | / | 5 | / | / | /
Cc1cnn(CCC(=O)NNC(=S)Nc2ccc(F)cc2)c1 | 107 | i | 5 | 119 | 106 | 1 | / | / | /
Cc1ccc(OCCC(=O)Nc2ccc(F)c(Cl)c2)cc1 | 117 | i | 31 | 396 | 223* | 2 | 103 | 14 | 102
COC(CNC(=O)CCc1c(C)nc2c(-c3ccc(F)cc3)c(C)nn2c1C)OC | 101 | i | 1 | 484 | 99 | 3 | / | / | /
COc1cccc(N2C(=O)/C(=C\c3cccs3)NC2=S)c1 | 102 | i | -3 | 250 | 92 | 5 | / | / | /
CCCC1=Nc2cc(C(=O)NCCCOCC)ccc2Sc2ccccc21 | 100 | i | 1 | 448 | 100 | 2 | / | / | /
COc1ccc(S(=O)(=O)NN=C(C)c2ccncc2)cc1 | / | / | / | / | / | 5 | / | / | /
CCOc1cc(C=NNC(=O)c2nnn(-c3nonc3N)c2C)ccc1OCc1ccc(F)cc1 | / | / | / | / | / | -161 | / | / | /
N/C(=N\N=C/c1ccc(F)cc1)N/N=C\c1ccc(F)cc1 | 110 | i | 31* | 150 | 159* | / | 162 | 38 | 108
Cc1ccc2nc(Cl)c(C3CC(c4cccs4)=NN3C(=O)CCC(=O)O)cc2c1 (stereo not drawn) | 139* | i | -1 | 213 | 103 | -5 | 86 | 0 | 90
O=C(C1=C(Nc2ccccc2)c2ccccc2S(=O)(=O)N1)c1ccccc1 | 64*[inhibitor] | i | -2 | i | 85 | / | 95 | -7 | 103
CCOC(=O)C1CCCN(S(=O)(=O)c2ccc(S(=O)(=O)N3CCCC3)cc2)C1 (stereo not drawn) | / | i | / | 272 | / | / | / | / | /
O=C(C[n+]1ccc(/C=C/c2ccccc2)cc1)c1ccc2c(c1)OCCO2 | 101 | i | 32 | 228 | 174* | / | 142 | 23 | 97
SMILES | MEKK3 PB1 HTS | Rce1 inhib | MEKK2 mut-MEK5 | T cell HTS | MEKK2 WT-MEK5 | UCH37 DUB inh | MEKK2wt confirm | MEKK2mut-MEK5 | MEKK3-MEK5 inh
CCCC=NNC(=O)CNC(=O)c1ccccc1Cl | / | / | / | / | / | 3 | / | / | /
CCOc1ccc(-n2c(SCc3ccc([N+](=O)[O-])cc3)nnc2-c2ccc(OC)cc2)cc1 | 143* | + | 0 | 220 | 102 | / | 99 | -2 | 103
C=CCN1C(=O)C(CC(=O)Nc2ccc(OCCC)cc2)N(CCCN2CCN(Cc3ccccc3)CC2)C1=S (stereo not drawn) | 111 | i | 42 | 257 | 183* | 3 | 148 | 22 | 110
O=[N+]([O-])c1ccc(N2CCN(Cc3ccc([N+](=O)[O-])o3)CC2)cc1 | 101 | i | 6 | 226 | 109 | 8 | / | / | /
Cc1cc(C(=O)NN=Cc2ccc(Br)o2)n[nH]1 | / | / | / | / | / | 4 | / | / | /
O=C(COC(=O)c1cccnc1Cl)c1ccccc1 | 98 | i | 2 | 195 | 98 | 7 | / | / | /
CC(=O)c1ccc(N=Cc2c(O)n(-c3cc(Cl)ccc3N3CCOCC3)c(=O)c3ccccc23)cc1 | 103 | i | -1 | 258 | 96 | 0 | / | / | /
Cc1ccc(/C=C/C(=O)NC2=NCCS2)cc1 | 104 | i | 34 | 304 | 144* | / | 126 | 13 | 106
CCCOc1cccc(C(=O)NC(=S)Nc2cccc(C(F)(F)F)c2)c1 | ? | i | -20 | 202 | ? | 4 | / | / | /
Cc1ccc2c(c1)-c1nc3ccccc3cc1C2=NC1CCCCC1 | 103 | / | 8 | 167 | 105 | 2 | / | / | /
Cc1ccc(C=NNc2nc3ccc(Cl)cc3[nH]2)o1 | / | / | / | / | / | 4 | / | / | /
O=C(NCCCN1CCC(Cc2ccccc2)CC1)c1ccc2nc(N3CCOCC3)sc2c1 | 104 | i | 9 | 327 | 144* | 1 | 147 | 17 | 101
COc1ccc(OC)c(/C=N/NC(=O)CCc2ccc(O)c(O)c2)c1 | 136* | i | 1 | 215 | 107 | / | 94 | -5 | 98
COc1ccc(CCNC(=O)CCN2C(=O)COc3ccccc32)cc1OC | 81*[inhibitor] | i | -10 | 452 | 90 | 0 | 100 | -3 | 98
Cc1ccc(NC(=O)NNC(=O)c2cccs2)cc1 | 71*[inhibitor] | i | 0 | 185 | 94 | / | 102 | 0 | 106
Cc1oc(N=Cc2ccccc2O)c(C#N)c1C | / | / | / | / | / | 5 | / | / | /
CCOC(=O)C1=C(C)N=c2sc(=Cc3cccc(OCC(=O)O)c3)c(=O)n2C1c1ccccc1OC (stereo not drawn) | / | / | / | / | / | 11 | / | / | /
